Experimental data reported in ChEMBL document CHEMBL1157505, “Design and in vitro characterization of highly sst2-selective somatostatin antagonists suitable for radiotargeting” (J Med Chem, 2008).
Activity calls are given as the source filed them. The rule behind the calls is not given here.

What was measured:
[1] = biological target: T1, Somatostatin receptor type 2 (Homo sapiens, UniProt P30874); assay: Antagonist activity at T7 epitope tagged human cloned sst2 receptor expressed in HEK293 cells assessed as inhibition of receptor internalization upto 10 uM by ELISA; format: functional, cell-based
How it was run: (§1)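 Surface T7-tagged sst2 on HEK-sst2 cells labelled with anti-T7 antibody 2 h RT in DMEM-LH, then cells exposed 30 min at 37 °C to analogue (alone up to 10 μM or with [Tyr3]-octreotide), fixed in 3% paraformaldehyde, probed with HRP anti-mouse IgG, ABTS read at OD405; surface receptor as % of untreated; mean ± SEM, three experiments in duplicate.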

[2] = biological target: T1, Somatostatin receptor type 2; assay: Antagonist activity at T7 epitope tagged human cloned sst2 expressed in HEK293 cells assessed as [Tyr3]octreotide-induced intracellular calcium release upto 10 uM; format: functional, cell-based
How it was run: (§2)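 HEK-sst2 cells seeded on poly-D-lysine, cultured 1 day, loaded with Fluo-4NW dye (assay buffer HBSS/20 mM HEPES, 2.5 mM probenecid) 30 min 37 °C plus 30 min RT. Analogues alone up to 10 μM, or [Tyr3]-octreotide with 100-fold excess analogue; fluorescence (ex 485/em 520 nm) recorded 60 s at RT; percentage of ionomycin (25 μM) maximum over baseline; ≥3 experiments in triplicate.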

[3] = biological target: T1, Somatostatin receptor type 2; assay: Antagonist activity at T7 epitope tagged human cloned sst2 expressed in HEK293 cells assessed as intracellular calcium release upto 10 uM; format: functional, cell-based; how it was run: as §2
[4] = biological target: T1, Somatostatin receptor type 2; assay: Antagonist activity at T7 epitope tagged human cloned sst2 receptor expressed in HEK293 cells assessed as inhibition of [Tyr3]octreotide-induced receptor internalization upto 10 uM by immunofluorescence-based assay; format: functional, cell-based
How it was run: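 Immunofluorescence microscopy with sst2-specific antibody R2-88 on HEK-sst2 cells treated 30 min with vehicle, 100 nM [Tyr3]-octreotide, 100 nM [Tyr3]-octreotide plus 100-fold excess (10 μM) analogue, or analogue alone at 10 μM; internalization scored as punctate perinuclear staining.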

[5] = biological target: T1, Somatostatin receptor type 2; assay: Antagonist activity at T7 epitope tagged human cloned sst2 receptor expressed in HEK293 cells assessed as inhibition of [Tyr3]octreotide-induced receptor internalization upto 10 uM; format: functional, cell-based; how it was run: as §1
[6] = biological target: Somatostatin receptor type 1 (Homo sapiens, UniProt P30872); assay: Displacement of [125I][LTT]SRIF28 from human cloned sst1 receptor by autoradiography
[7] = biological target: Somatostatin receptor type 4 (Homo sapiens, UniProt P31391); assay: Displacement of [125I][LTT]SRIF28 from human cloned sst4 receptor by autoradiography
[8] = biological target: Somatostatin receptor type 5 (Homo sapiens, UniProt P35346); assay: Displacement of [125I][LTT]SRIF28 from human cloned sst5 receptor by autoradiography
[9] = biological target: Somatostatin receptor type 3 (Homo sapiens, UniProt P32745); assay: Displacement of [125I][LTT]SRIF28 from human cloned sst3 receptor by autoradiography
[10] = biological target: T1, Somatostatin receptor type 2; assay: Displacement of [125I][LTT]SRIF28 from human cloned sst2 receptor by autoradiography

Sequence of Somatostatin receptor type 4 (P31391 whole entry): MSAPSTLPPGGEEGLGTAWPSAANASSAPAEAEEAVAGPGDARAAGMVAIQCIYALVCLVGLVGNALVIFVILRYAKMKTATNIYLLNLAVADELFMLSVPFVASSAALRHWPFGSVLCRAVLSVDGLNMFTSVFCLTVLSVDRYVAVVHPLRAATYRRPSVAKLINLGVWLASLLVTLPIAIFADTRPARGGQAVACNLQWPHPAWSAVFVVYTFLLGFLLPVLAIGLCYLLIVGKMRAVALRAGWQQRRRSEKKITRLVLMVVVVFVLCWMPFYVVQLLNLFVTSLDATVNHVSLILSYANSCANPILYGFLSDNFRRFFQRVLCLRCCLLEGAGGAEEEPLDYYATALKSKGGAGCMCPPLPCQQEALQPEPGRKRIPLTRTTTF
Sequence of Somatostatin receptor type 3 (P32745 whole entry): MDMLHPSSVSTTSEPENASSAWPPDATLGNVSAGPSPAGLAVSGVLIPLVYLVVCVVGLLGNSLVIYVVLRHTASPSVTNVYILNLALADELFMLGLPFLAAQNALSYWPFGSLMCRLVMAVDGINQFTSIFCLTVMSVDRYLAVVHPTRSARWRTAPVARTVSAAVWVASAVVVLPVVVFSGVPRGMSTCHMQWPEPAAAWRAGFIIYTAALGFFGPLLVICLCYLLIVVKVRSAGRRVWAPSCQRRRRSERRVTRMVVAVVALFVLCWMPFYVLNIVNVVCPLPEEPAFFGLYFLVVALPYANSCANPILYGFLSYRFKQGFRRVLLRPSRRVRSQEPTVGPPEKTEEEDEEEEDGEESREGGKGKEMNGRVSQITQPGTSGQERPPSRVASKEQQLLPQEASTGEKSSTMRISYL
Sequence of Somatostatin receptor type 1 (P30872 whole entry): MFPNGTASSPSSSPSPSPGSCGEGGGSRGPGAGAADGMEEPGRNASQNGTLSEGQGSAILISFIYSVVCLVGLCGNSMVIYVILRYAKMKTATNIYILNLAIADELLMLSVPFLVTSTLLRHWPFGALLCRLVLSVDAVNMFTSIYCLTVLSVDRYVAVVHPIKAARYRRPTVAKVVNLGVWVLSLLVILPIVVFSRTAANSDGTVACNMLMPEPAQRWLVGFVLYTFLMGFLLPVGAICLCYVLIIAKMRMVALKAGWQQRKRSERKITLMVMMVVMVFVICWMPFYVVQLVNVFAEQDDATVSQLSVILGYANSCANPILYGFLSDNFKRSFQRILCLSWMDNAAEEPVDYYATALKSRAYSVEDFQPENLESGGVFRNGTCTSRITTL
T1 sequence (P30874 whole entry): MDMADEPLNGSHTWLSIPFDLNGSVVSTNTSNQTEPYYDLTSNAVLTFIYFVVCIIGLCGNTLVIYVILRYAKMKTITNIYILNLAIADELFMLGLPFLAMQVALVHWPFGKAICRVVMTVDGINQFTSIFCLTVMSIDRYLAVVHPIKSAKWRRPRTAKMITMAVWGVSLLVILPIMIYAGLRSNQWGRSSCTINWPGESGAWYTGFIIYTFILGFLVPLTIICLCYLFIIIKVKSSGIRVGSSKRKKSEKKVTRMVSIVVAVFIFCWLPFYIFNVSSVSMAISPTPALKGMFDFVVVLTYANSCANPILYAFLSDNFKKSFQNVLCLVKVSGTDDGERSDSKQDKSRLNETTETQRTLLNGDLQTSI
Sequence of Somatostatin receptor type 5 (P35346 whole entry): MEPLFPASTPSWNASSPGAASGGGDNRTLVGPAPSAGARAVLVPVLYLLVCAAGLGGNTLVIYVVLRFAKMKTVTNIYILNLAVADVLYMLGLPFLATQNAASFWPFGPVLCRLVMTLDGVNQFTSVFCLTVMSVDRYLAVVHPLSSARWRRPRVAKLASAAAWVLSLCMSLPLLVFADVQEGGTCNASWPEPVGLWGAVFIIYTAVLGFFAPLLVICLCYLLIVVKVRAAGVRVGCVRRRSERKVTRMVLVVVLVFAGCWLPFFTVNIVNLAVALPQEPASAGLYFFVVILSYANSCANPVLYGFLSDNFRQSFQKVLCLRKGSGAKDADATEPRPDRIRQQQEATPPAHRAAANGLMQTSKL

| Structure (SMILES) | Activity [1] | Activity [2] | Activity [3] | Activity [4] | Activity [5] | IC50 [6] [nM] | IC50 [7] [nM] | IC50 [8] [nM] | IC50 [9] [nM] | IC50 [10] [nM] |
| --- | --- | --- | --- | --- | --- | --- | --- | --- | --- | --- |
| C[C@@H](O)[C@@H]1NC(=O)[C@H](CCCCN)NC(=O)[C@@H](Cc2ccc(NC(N)=O)cc2)NC(=O)[C@H](Cc2ccc(NC(=O)[C@@H]3CC(=O)NC(=O)N3)cc2)NC(=O)[C@H](NC(=O)[C@H](Cc2ccc(Cl)cc2)NC(=O)CN2CCN(CC(=O)O)CCN(CC(=O)O)CCN(CC(=O)O)CC2)CSSC[C@@H](C(=O)N[C@@H](Cc2ccc3ccccc3c2)C(N)=O)NC1=O | – | – | – | – | – | > 1000 | > 1000 | > 1000 | > 1000 | 1.7 |
| C[C@@H](O)[C@@H]1NC(=O)[C@H](CCCCN)NC(=O)[C@@H](Cc2ccc(NC(N)=O)cc2)NC(=O)[C@H](Cc2ccc(NC(=O)[C@@H]3CC(=O)NC(=O)N3)cc2)NC(=O)[C@H](NC(=O)[C@@H](N)Cc2ccc(Cl)cc2)CSSC[C@@H](C(=O)N[C@@H](Cc2ccc3ccccc3c2)C(N)=O)NC1=O | – | – | – | – | – | > 1000 | > 1000 | > 1000 | 83 | 2.4 |
| C[C@@H](O)[C@@H]1NC(=O)[C@H](CCCCN)NC(=O)[C@@H](Cc2c[nH]c3ccccc23)NC(=O)[C@H](Cc2ccc(NC(N)=O)cc2)NC(=O)[C@H](NC(=O)[C@@H](Cc2ccc(Cl)cc2)NC(=O)CCNC(=O)CN2CCN(CC(=O)O)CCN(CC(=O)O)CCN(CC(=O)O)CC2)CSSC[C@@H](C(=O)N[C@@H](Cc2ccc3ccccc3c2)C(N)=O)NC1=O | – | Active | inactive | – | Active | – | – | – | – | – |
| C[C@@H](O)[C@@H]1NC(=O)[C@H](CCCCN)NC(=O)[C@@H](Cc2ccc(NC(N)=O)cc2)NC(=O)[C@H](Cc2ccc(O)cc2)NC(=O)[C@H](NC(=O)[C@@H](Cc2ccc([N+](=O)[O-])cc2)NC(=O)CN2CCN(CC(=O)O)CCN(CC(=O)O)CCN(CC(=O)O)CC2)CSSC[C@@H](C(=O)N[C@H](Cc2ccc(O)cc2)C(N)=O)NC1=O | – | Active | inactive | Active | Active | – | – | – | – | – |
| C[C@@H](O)[C@@H]1NC(=O)[C@H](CCCCN)NC(=O)[C@@H](Cc2c[nH]c3ccccc23)NC(=O)[C@H](Cc2ccc(NC(N)=O)cc2)NC(=O)[C@H](NC(=O)[C@@H](N)Cc2ccc(Cl)cc2)CSSC[C@@H](C(=O)N[C@@H](Cc2ccc(NC(=O)[C@@H]3CC(=O)NC(=O)N3)cc2)C(N)=O)NC1=O | – | – | – | – | – | > 1000 | > 1000 | 320 | 162 | 27 |

Second part, the compound after the results:

| Activity [1] | Activity [2] | Activity [3] | Activity [4] | Activity [5] | IC50 [6] [nM] | IC50 [7] [nM] | IC50 [8] [nM] | IC50 [9] [nM] | IC50 [10] [nM] | Structure (SMILES) |
| --- | --- | --- | --- | --- | --- | --- | --- | --- | --- | --- |
| inactive | Active | inactive | Active | Active | – | – | – | – | – | C[C@@H](O)[C@@H]1NC(=O)[C@H](CCCCN)NC(=O)[C@@H](Cc2c[nH]c3ccccc23)NC(=O)[C@H](Cc2ccc(O)c(I)c2)NC(=O)[C@H](NC(=O)[C@@H](Cc2ccc([N+](=O)[O-])cc2)NC(=O)CN2CCN(CC(=O)O)CCN(CC(=O)O)CCN(CC(=O)O)CC2)CSSC[C@@H](C(=O)N[C@H](Cc2ccc(O)cc2)C(N)=O)NC1=O |
| – | – | – | – | – | > 1000 | > 1000 | > 1000 | > 1000 | – | C[C@@H](O)[C@@H]1NC(=O)[C@H](CCCCN)NC(=O)[C@@H](Cc2ccc(NC(N)=O)cc2)NC(=O)[C@H](Cc2ccc(NC(=O)[C@@H]3CC(=O)NC(=O)N3)cc2)NC(=O)[C@H](NC(=O)[C@H](Cc2ccc(Cl)cc2)NC(=O)CN2CCN(CC(=O)O)CCN(CC(=O)O)CCN(CC(=O)O)CC2)CSSC[C@@H](C(=O)N[C@H](Cc2ccc(O)cc2)C(N)=O)NC1=O |
| – | – | – | – | – | > 1000 | > 1000 | > 1000 | 451 | 2.7 | C[C@@H](O)[C@@H]1NC(=O)[C@H](CCCCN)NC(=O)[C@@H](Cc2ccc(NC(N)=O)cc2)NC(=O)[C@H](Cc2ccc(NC(=O)[C@@H]3CC(=O)NC(=O)N3)cc2)NC(=O)[C@H](NC(=O)[C@@H](N)Cc2ccc([N+](=O)[O-])cc2)CSSC[C@@H](C(=O)N[C@@H](Cc2ccc3ccccc3c2)C(N)=O)NC1=O |
| – | – | – | – | – | > 1000 | 728 | 895 | 88 | 40 | C[C@@H](O)[C@@H]1NC(=O)[C@H](CCCCN)NC(=O)[C@@H](Cc2c[nH]c3ccccc23)NC(=O)[C@H](Cc2ccc(NC(N)=O)cc2)NC(=O)[C@H](NC(=O)[C@H](Cc2ccc(Cl)cc2)NC(=O)CCOCCOCCOCCNC(=O)CN2CCN(CC(=O)O)CCN(CC(=O)O)CCN(CC(=O)O)CC2)CSSC[C@@H](C(=O)N[C@@H](Cc2ccc3ccccc3c2)C(N)=O)NC1=O |
| – | – | – | – | – | > 1000 | 455 | > 1000 | > 1000 | 1.2 | C[C@@H](O)[C@@H]1NC(=O)[C@H](CCCCN)NC(=O)[C@@H](Cc2c[nH]c3ccccc23)NC(=O)[C@H](Cc2ccc(O)c(I)c2)NC(=O)[C@H](NC(=O)[C@H](Cc2ccc([N+](=O)[O-])cc2)NC(=O)CN2CCN(CC(=O)O)CCN(CC(=O)O)CCN(CC(=O)O)CC2)CSSC[C@@H](C(=O)N[C@H](Cc2ccc(O)cc2)C(N)=O)NC1=O |
| – | Active | inactive | Active | Active | – | – | – | – | – | C[C@@H](O)[C@@H]1NC(=O)[C@H](CCCCN)NC(=O)[C@@H](Cc2ccc(NC(N)=O)cc2)NC(=O)[C@H](Cc2ccc(NC(=O)[C@@H]3CC(=O)NC(=O)N3)cc2)NC(=O)[C@H](NC(=O)[C@@H](Cc2ccc(Cl)cc2)NC(=O)CN2CCN(CC(=O)O)CCN(CC(=O)O)CCN(CC(=O)O)CC2)CSSC[C@@H](C(=O)N[C@H](Cc2ccc(O)cc2)C(N)=O)NC1=O |
| – | Active | inactive | – | Active | – | – | – | – | – | C[C@@H](O)[C@@H]1NC(=O)[C@H](CCCCN)NC(=O)[C@@H](Cc2c[nH]c3ccccc23)NC(=O)[C@H](Cc2ccc(NC(N)=O)cc2)NC(=O)[C@H](NC(=O)[C@H](N)Cc2ccc(Cl)cc2)CSSC[C@@H](C(=O)N[C@@H](Cc2ccc3ccccc3c2)C(N)=O)NC1=O |
| – | Active | inactive | – | Active | – | – | – | – | – | C[C@@H](O)[C@@H]1NC(=O)[C@H](CCCCN)NC(=O)[C@@H](Cc2ccc(NC(N)=O)cc2)NC(=O)[C@H](Cc2ccc(O)cc2)NC(=O)[C@H](NC(=O)[C@@H](Cc2ccc([N+](=O)[O-])cc2)NC(=O)CN2CCN(CC(=O)O)CCN(CC(=O)O)CCN(CC(=O)O)CC2)CSSC[C@@H](C(=O)N[C@@H](Cc2ccc3ccccc3c2)C(N)=O)NC1=O |
